Experimental data of several laboratories.
Each line is one published result; the experiments were not run side by side.
ADRB2: Beta-2 adrenergic receptor (ADRB2, Homo sapiens, UniProt P07550)

With `CCC1(COCc2ccccc2F)CCC(C)(C)O1` (stereo not drawn) the EC50 was 17 µM (ADRB2; calcium signal, agonist, fluorescence).
With `NCC(O)c1ccc(O)c(O)c1F` (stereo not drawn) the Ki was 319 µM (Beta-2 adrenergic receptor (ADRB2, Homo sapiens, UniProt P07550, N293A); ligand displacement, radioligand; cell membranes).
`CN1CCC(=C2c3ccccc3CCc3sccc32)CC1` has an IC50 of 5.8 µM (ADRB2; ligand displacement, radioligand).
`CC(Cc1ccc2c(c1)OCO2)NCC(O)c1ccc(O)c(O)c1` (stereo not drawn) gave an EC50 of 0.00631 µM (ADRB2; β-arrestin recruitment, agonist).
The EC50 of `C[C@H](N)Cn1ncc2ccc3c(c21)CCCO3` is reported as greater than 100 µM (ADRB2; cAMP, agonist).
`CC(N)Cc1c[nH]c2ccc(OCc3cccs3)cc12` (stereo not drawn) has an IC50 of 9.42 µM (ADRB2; ligand displacement, radioligand; cell membranes).
With `NCC(O)c1cc(O)c(O)cc1F` (stereo not drawn) the Ki was 3330 µM (Beta-2 adrenergic receptor (ADRB2, Homo sapiens, UniProt P07550, N293Q); ligand displacement, radioligand; cell membranes).
The IC50 of `COc1ccc(OC)c(C(O)C(C)N)c1` (stereo not drawn) is reported as 12.3 µM (ADRB2; ligand displacement, radioligand; cell membranes).
The IC50 of `CCOc1ccccc1OCCN[C@H](C)Cc1ccc(OC)c(S(N)(=O)=O)c1` is reported as 2.2 µM (ADRB2; ligand displacement, radioligand).
